# Screening data: PubChem BioAssay, several laboratories
# B2AR ag: beta2AR agonists driving receptor internalization, primary screen, cell-based, FAP fluorogen, flow cytometry | response, % (no concentration beside the values) | 0.43% of 340,000 active | Am2.2-beta2AR cells;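 active = response above a set limit, near 3 SD of response in nonfluorescent compounds, cut at about 42% in these data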
# HKDC1 inhibitor: HKDC1 hexokinase inhibitors, primary screen, biochemical, fluorescence, uHTS; recombinant HKDC1, G6PDH/diaphorase resazurin coupled fluorescence; 0.16% of 340,000 active; inhibition, % at 20 µM; Q2TB90;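 active = inhibition above about 35% when tested at 20 µM, limit read from the data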;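 note: plate controls were DMSO wells with enzyme for no effect and DMSO wells lacking enzyme for full effect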
# Target sequence (Q2TB90 whole entry, looked up): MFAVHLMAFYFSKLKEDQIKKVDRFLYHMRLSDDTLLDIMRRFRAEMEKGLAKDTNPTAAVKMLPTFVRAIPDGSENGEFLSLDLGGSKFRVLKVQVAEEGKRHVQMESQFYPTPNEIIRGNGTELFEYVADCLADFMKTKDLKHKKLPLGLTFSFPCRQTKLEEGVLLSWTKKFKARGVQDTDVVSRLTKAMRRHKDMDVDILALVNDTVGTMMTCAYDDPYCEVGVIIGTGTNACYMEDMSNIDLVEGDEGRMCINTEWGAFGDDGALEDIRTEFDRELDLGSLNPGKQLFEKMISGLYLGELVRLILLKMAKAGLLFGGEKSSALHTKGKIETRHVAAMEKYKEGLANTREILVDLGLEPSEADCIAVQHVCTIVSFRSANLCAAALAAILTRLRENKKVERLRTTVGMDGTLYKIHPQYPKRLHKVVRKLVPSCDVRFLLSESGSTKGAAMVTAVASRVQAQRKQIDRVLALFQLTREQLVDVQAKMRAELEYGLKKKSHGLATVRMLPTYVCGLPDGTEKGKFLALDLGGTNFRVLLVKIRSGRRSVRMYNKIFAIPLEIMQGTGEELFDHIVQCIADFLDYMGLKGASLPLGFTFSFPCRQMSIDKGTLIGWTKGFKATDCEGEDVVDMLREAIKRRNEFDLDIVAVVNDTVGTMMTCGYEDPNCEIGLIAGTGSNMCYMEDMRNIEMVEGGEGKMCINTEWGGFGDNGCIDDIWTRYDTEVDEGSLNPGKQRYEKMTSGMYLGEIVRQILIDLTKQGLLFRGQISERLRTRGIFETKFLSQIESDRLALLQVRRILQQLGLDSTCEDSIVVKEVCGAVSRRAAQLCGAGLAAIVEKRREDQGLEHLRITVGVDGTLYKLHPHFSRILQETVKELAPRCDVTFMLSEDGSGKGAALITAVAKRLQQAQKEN
#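 Assay system: in-house recombinant HK5 (HKDC1) enzyme. Input: HKDC1 at 5 µg/mL. Medium: Tris pH 8.0 buffer with MgCl2, Tween-20, BSA, BME. Dosing: single 20 µM dose. Schedule: 90 min reaction incubation at room temperature, dark. Signal: resazurin-to-resorufin fluorescence via G6PDH and diaphorase coupling, 525/613 nm. Controls: DMSO-enzyme wells negative, buffer-substituted wells positive.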
# PfGluPho inh: PfG6PD enzyme inhibitors, primary screen, biochemical, fluorescence intensity, uHTS. PfGluPho enzyme, NADPH resazurin-diaphorase fluorescence. inhibition, % at 20 µM. 0.78% of 350,000 active. AID 504690, 2011;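 active = inhibition reaching at least a set limit at 20 µM in the primary screen, cut at about 59% in these data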;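 note: 0% = DMSO wells with substrate and 100% = DMSO wells lacking glucose-6-phosphate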
# aDG glyco act: activators of alpha-DG glycosylation, primary screen, uHTS, Pro5-aDG cells, AlphaScreen | 0.22% of 360,000 active | AID 624168, 2012 | activation, % at 10 µM | alpha-DG glycosylation AlphaScreen (IIH6); 0% Pro5, 100% B10-LARGE cell signal;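 active = activation of at least 8% versus controls, or a plate z-score of at least 8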;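 note: Pro5 are CHO cells carrying HIG-tagged alpha-DG that lacks glycosylation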
# H9c2 protect: cardioprotection against H2O2-induced cell death, primary screen, uHTS, H9c2 cells, ATPLite luminescence; 0.63% of 360,000 active; protection from H2O2 cell death, % at 20 µM; H9c2 cardiomyocytes, H2O2 injury protection, 2 h;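 active = compounds giving at least 50% protection of heart cells from peroxide-induced death in the single-dose screen, raw or plate-pattern-corrected value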;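 note: 0% = DMSO wells with peroxide and 100% = DMSO wells without peroxide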
# UCH37 inh: inhibitors of human UCH37 deubiquitinase, primary screen, biochemical, Ub-AMC cleavage, fluorescence; purified proteasome/UCH37; inhibition, % (test concentration not listed); 0.33% of 330,000 active;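 active = mean inhibition over replicate wells above about 20%, limit read from the data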;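 note: 0% = compound-free wells with enzyme and 100% = wells lacking proteasome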
#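 Material: Human UCH37 enzyme supplied as purified proteasome complex | Schedule: 30 min compound-proteasome preincubation then 25 min substrate reaction, room temperature | Detection: AMC fluorescence from Ub-AMC cleavage, excitation 355 nm, emission 460 nm | Benchmarks: Wells without proteasome as full block, compound-free enzyme plus substrate as uninhibited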
# PfG6PD confirm: PfG6PD inhibitors, hit retest, confirmation, biochemical, fluorescence intensity, single concentration; AID 504753, 2011; inhibition, % at 20 µM; shares compounds with PfGluPho inh; recombinant PfGluPho, NADPH-diaphorase-resazurin fluorescence; 34% of 2,400 active;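 active = inhibition of at least 50% at 20 µM in any single replicate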;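 note: 0% = DMSO with substrate and 100% = DMSO lacking glucose-6-phosphate substrate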
# Diaph ctr 10uM: diaphorase inhibitors and chemical oxidizers, confirmation, counter-screen for P. falciparum G6PD inhibitor project, biochemical, fluorescence intensity, 10 µM NADPH; 39% of 820 active; shares compounds with PfGluPho inh; inhibition, % at 20 µM; diaphorase-coupled resazurin reduction, NADPH 10 uM;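 active = average inhibition reaching 50% or more with the compound at 20 µM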;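 note: resorufin red fluorescence formed as diaphorase reduces resazurin using NADPH; 0% = DMSO with enzyme and 100% = DMSO without enzyme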
# Diaphorase 30uM: diaphorase inhibitors and chemical oxidizers, confirmation, counter-screen for P. falciparum G6PD inhibitor project, biochemical, fluorescence intensity, 30 µM NADPH. shares compounds with PfGluPho inh. Diaphorase/resazurin coupled assay, resorufin fluorescence. inhibition, % at 20 µM. 29% of 820 active;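 active = inhibition averaging 50% or more, tested at 20 µM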;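 note: 0% = DMSO with enzyme and 100% = DMSO wells lacking diaphorase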
# * = called active by the depositor; i = inactive; x = no result shown. In the library only some 2.1% were active in any assay of this set; here they are far more common.
SMILES,B2AR ag,HKDC1 inhibitor,PfGluPho inh,aDG glyco act,H9c2 protect,UCH37 inh,PfG6PD confirm,others
N#Cc1ccc2sn(-c3ccccc3)c(=O)c2c1,x,x,126*,0,-28,x,107*,Diaph ctr 10uM=-11;Diaphorase 30uM=8
COc1cc(C(=O)Nc2scc(-c3ccc(C)cc3)c2C(=O)O)cc(OC)c1OC,6,5,76*,0,6,0,35,
C=CCOc1c(Cl)cc(CNc2ccc(N(C)C)cc2)cc1OC,23,5,79*,0,-18,-1,51*,Diaph ctr 10uM=0;Diaphorase 30uM=-3
CCN(CC)c1ccc(NC(=O)COc2ccccc2C#N)cc1S(=O)(=O)Nc1ccccc1OC,-2,-20,69*,0,-4,0,32,
Nc1ccc2c(c1)C(=O)c1ccccc1-2,-5,-2,5,0,1,5,x,
C=C(CN(C)C)C(=O)c1cc(C)ccc1C,19,6,79*,0,-18,x,47,
COc1ccc2nc(C)cc(SCC(=O)N/N=C/c3ccccc3)c2c1,-2,-6,59,1,4,x,11,
O=S(=O)(Nc1cccc2ccccc12)c1cccs1,4,5,34,0,2,-4,x,
CCCCCc1c(C)c(C#N)c2nc3ccccc3n2c1-n1ccnc1C,3,-1,-14,0,2,-28,x,
Cc1[nH]c(=S)c(C#N)c2c1CCCC2,-9,10,81*,0,0,7,38,
CCCOc1ccc(C2/C(=C(/O)c3ccccc3)C(=O)C(=O)N2CCCN(C)C)cc1OC (stereo not drawn),-12,-2,-7,0,-2,4,x,
C=CCc1ccc(OCCOc2cccc(C=Nn3cnnc3)c2)c(OC)c1,x,x,x,x,x,6,x,
O=C1CCCC2=C1C(c1ccc(Cl)cc1)C1C(=O)c3ccccc3C1=N2 (stereo not drawn),-10,-1,72*,0,19,-4,36,
Cc1ccc(-c2cc(C(=O)N3CCN(c4ncccn4)CC3)c3cc(Br)ccc3n2)o1,19,3,62*,-1,-13,-80,-11,
N#Cc1c(N=C/C=C/c2ccccc2)sc2c1CCCC2,x,x,x,x,x,6,x,
[O-][n+]1cccc2cccc(O)c21,-1,8,41,0,9,4,x,
COc1ccc(C=NNC(=O)CNC(=O)C2COc3ccccc3O2)cc1[N+](=O)[O-] (stereo not drawn),x,x,x,x,x,-1,x,
COc1ccccc1C=NNC(=O)c1ccc(=O)n(C)c1,x,x,x,x,x,10,x,
O=C(NN=Cc1ccc(O)cc1O)c1ccc(NC(=O)C2CCCCC2)cc1,x,x,x,x,x,-9,x,
CC(=NNC(=O)c1ccc(O)cc1)c1cccc([N+](=O)[O-])c1,x,x,x,x,x,2,x,
COc1cc(C(=S)N2CCN(c3cccc(Cl)c3)CC2)ccc1O,6,2,48,0,-12,4,20,
FC(F)(F)c1ccc(C=NNC(=S)NC2CCCCC2)cc1,x,x,x,x,x,3,x,
CN=c1nc(-c2ccccc2)n(-c2ccccc2)s1,-6,5,121*,0,-7,4,111*,Diaph ctr 10uM=-12;Diaphorase 30uM=3
Cc1ccc(/C=N/NC(=O)c2cccc(S(=O)(=O)Nc3ccccc3Cl)c2)s1,1,-9,94*,0,-5,x,80*,Diaph ctr 10uM=76*;Diaphorase 30uM=61*
Cc1cc(Nc2ccc(Cl)cc2)nc(N)n1,-8,-3,63*,0,-1,5,44,
SMILES,B2AR ag,HKDC1 inhibitor,PfGluPho inh,aDG glyco act,H9c2 protect,UCH37 inh,PfG6PD confirm,others
C=CCNC(=S)NN=Cc1ccc(-c2ccc(Cl)cc2Cl)o1,x,x,x,x,x,-94,x,
CCOc1ccccc1OCc1nn2c(COc3ccccc3)nnc2s1,7,-16,69*,0,0,1,27,
Cc1cccc(C)c1NC(=O)CSc1nnc(-c2ccco2)c(-c2ccco2)n1,-12,22,63*,0,0,x,18,
COc1cccc(C2CC(=O)N3CN(c4cccc(Cl)c4C)CSC3=C2C#N)c1OC (stereo not drawn),-3,9,86*,0,7,1,19,
Cc1nc2ccccc2c(=O)n1/N=C/c1ccc(O)c(O)c1O,6,15,92*,0,7,x,101*,Diaph ctr 10uM=97*;Diaphorase 30uM=96*
O=c1c2ccccc2sn1-c1ccc(Cl)cc1Cl,x,x,129*,0,-35,x,109*,Diaph ctr 10uM=-4;Diaphorase 30uM=2
CCc1cccc(OCCn2nc(C(=O)O)c3ccccc3c2=O)c1,20,0,32,0,44,4,x,
O=[N+]([O-])c1ccc(Nc2ccccc2O)c([N+](=O)[O-])c1,x,x,66*,0,-7,x,27,
COC(=O)NN=Cc1cn(CCOc2ccccc2OC)c2ccccc12,x,x,x,x,x,1,x,
CC(=O)Nc1ccc(S(=O)(=O)NNc2cccc(C)c2)cc1,7,-2,76*,0,-4,6,45*,Diaph ctr 10uM=-10;Diaphorase 30uM=4
Cc1ccc(S(=O)(=O)Nc2ccccc2N2CCCCC2)cc1,-3,2,95*,0,-23,5,35,
COc1ccc(N2CC(O)=C(c3nc4ccccc4s3)C2=N)c(OC)c1,18,3,64*,3,3,-3,43,
O=C(Nc1nnc(S(=O)(=O)N2CCCCCC2)s1)c1ccc(Br)cc1,9,-1,72*,0,-20,3,9,
COc1cc(C=O)c(Br)cc1OCc1ccc(C)cc1,8,12,6,0,-9,1,x,
CC(=NNC(=O)CN1CCCCC1)c1ccccc1O,x,x,x,x,x,-1,x,
CCCc1c(C(=O)NN=C/C(C)=C/c2ccccc2)nnn1-c1nonc1N,x,x,x,x,x,4,x,
Cc1nn(C)c(Sc2ccccc2N)c1[N+](=O)[O-],3,-9,64*,1,15,4,15,
Cc1ccc2nc(Cl)c(/C=N/Nc3ccc(C(=O)O)cc3)cc2c1,22,10,60*,0,-17,x,32,
Cc1ccc(-c2c(C(=O)N/N=C/c3ccco3)nnn2-c2nonc2N)cc1,-8,2,62*,0,1,x,46,
